Key:
ERβ = assay: Expression of other nuclear hormone receptors: ERβ; type: cell-based; details: Figure S3
ERRβ = assay: Real-time PCR, transcriptional level of ERRβ; type: cell-based; details: 5.0 μM, 24 h incubation
Outline: (§1)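 mRNA was quantified by real-time PCR with SYBR Premix Ex Taq under optimised conditions. Gene expression was normalised to Gapdh as the reference gene.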

[1] = system: glucose/insulin-induced HepG2-IR cells; assay: Oil red O lipid accumulation, glucose/insulin-induced HepG2-IR cells; type: cell-based; details: high glucose/high insulin HepG2-IR, 10.0 μM, 48 h
Outline: (§2)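 HepG2 steatosis models were induced two ways. Line 3 used DMEM with 10% FBS and 1% BSA plus palmitic (0.33 mM) and oleic (0.66 mM) acid, final 1.0 mM, for 24 h. Line 4 used high glucose and insulin. Cells received DMSO or 10.0 μM test compound for 48 h; Erra overexpression and shRNA knockdown served as controls. Cells were formaldehyde-fixed, stained with 0.5% oil red O in isopropanol for 30 min with hematoxylin counterstain, and lipid was quantified.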

[2] = Pharmacokinetics in SD rats; type: in vivo, rat
Outline: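 Male Sprague–Dawley rats were dosed with test compound i.v. at 2.0 mg/kg or by oral gavage at 10 mg/kg. The formulation was 5% DMSO/95% hydroxypropyl-β-cyclodextrin (20% w/v) at 1 mg/mL. Orbital-sinus blood was drawn into heparin at 5, 15 and 30 min and at 1, 2, 4, 6, 8 and 24 h. Plasma was stored at −80 °C and quantified by LC/MS, and PK parameters were calculated.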

ERRγ = assay: Real-time PCR, transcriptional level of ERRγ; type: cell-based; details: 5.0 μM, 24 h incubation
Outline: as §1

ERα = assay: Expression of other nuclear hormone receptors: ERα; type: cell-based; details: Figure S3
ERRα [3] = target: T1, ERRα (Homo sapiens, UniProt P11474); assay: Transient transfection mammalian two-hybrid reporter gene assay; details: 5.0 μM, 24 h incubation, heterologous cell-based reporter assay
T1 sequence (P11474 193-421 limits assumed): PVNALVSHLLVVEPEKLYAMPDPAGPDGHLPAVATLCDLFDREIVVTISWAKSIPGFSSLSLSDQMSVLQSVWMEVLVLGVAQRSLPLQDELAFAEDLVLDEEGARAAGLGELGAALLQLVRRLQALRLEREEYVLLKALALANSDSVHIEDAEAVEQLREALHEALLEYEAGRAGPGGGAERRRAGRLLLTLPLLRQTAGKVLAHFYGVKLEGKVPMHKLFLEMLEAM
T1 sequence (Q9UBK2 1-798 partner): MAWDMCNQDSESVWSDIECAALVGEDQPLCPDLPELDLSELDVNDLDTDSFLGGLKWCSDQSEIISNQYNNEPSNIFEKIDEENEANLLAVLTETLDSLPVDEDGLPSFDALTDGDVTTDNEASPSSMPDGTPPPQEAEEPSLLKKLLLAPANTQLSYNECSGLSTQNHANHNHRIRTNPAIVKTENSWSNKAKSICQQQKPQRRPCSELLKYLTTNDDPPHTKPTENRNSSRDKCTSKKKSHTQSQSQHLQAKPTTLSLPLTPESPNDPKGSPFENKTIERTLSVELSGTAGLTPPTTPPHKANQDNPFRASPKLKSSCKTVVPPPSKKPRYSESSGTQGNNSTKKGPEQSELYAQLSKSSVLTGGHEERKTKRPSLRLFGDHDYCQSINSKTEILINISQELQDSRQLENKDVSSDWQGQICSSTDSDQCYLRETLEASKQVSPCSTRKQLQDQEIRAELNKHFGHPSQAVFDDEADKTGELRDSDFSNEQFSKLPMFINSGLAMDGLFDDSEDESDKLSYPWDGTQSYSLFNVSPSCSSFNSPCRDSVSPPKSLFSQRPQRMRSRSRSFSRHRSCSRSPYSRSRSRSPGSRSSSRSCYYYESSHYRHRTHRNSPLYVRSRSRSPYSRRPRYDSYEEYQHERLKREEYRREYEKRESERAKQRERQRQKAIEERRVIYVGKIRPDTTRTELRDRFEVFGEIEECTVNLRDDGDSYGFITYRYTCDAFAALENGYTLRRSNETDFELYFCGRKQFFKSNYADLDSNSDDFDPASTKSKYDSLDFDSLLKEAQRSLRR
Outline: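 HEK293T cells were seeded at 10,000/well in DMEM with 10% FBS. After 18–24 h they were lipofected with GAL4-DBD-ERRα-LBD (0.5 ng), pcDNA-PGC-1α (0.5 ng), pFR reporter (25 ng) and pRL-TK Renilla control (3.0 ng). Test compound was added at 5.0 μM 6 h post-transfection for a further 24 h, and firefly/Renilla luciferase was read by dual-luciferase assay.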

ERRα-LBD = target: T2, ERRα-LBD (Homo sapiens, UniProt P11474); assay: AlphaScreen assay, interaction of ERRα-LBD with PGC1α peptide; type: binding
T2 sequence (P11474 193-421 limits assumed): T1 sequence (P11474 193-421 limits assumed)
Outline: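 AlphaScreen used a hexahistidine detection kit with 200 nM His-tagged ERRα-LBD and 50 nM biotinylated PGC1α cofactor peptide, plus donor and acceptor beads. Buffer was 50 mM MOPS, 50 mM NaF, 0.05 mM CHAPS and 0.1 mg/mL BSA at pH 7.4. Test compound was added as a serial dilution series, and EC50 was derived from enhancement of the LBD–peptide interaction.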

HFD-induced obese mice = assay: HFD-induced obese C57 mice, daily oral treatment for 4 weeks; type: in vivo, mouse
Outline: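 C57 mice were made obese on HFD for 8 weeks; low-fat-diet mice served as controls. They were then gavaged daily for 4 weeks with test compound (10 or 30 mg/kg) or PBS vehicle diluted in 0.5% CMC-Na. Body weight and fasting glucose were tracked during dosing. Mice were fasted overnight and killed, and livers were taken for kit-based CS activity, mtDNA and SYBR qPCR (Gapdh reference); n = 5.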

HepG2-IR cells [4] = assay: Fatty acid oxidation assay in HepG2-IR cells; type: cell-based
Outline: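 Insulin-resistant HepG2 (HepG2-IR) cells were treated with test compound or vehicle for 24 h. They were then incubated 1.5 h at 37 °C with 0.2 mM L-carnitine and 200 μM [14C(U)]palmitate (0.1 μCi/mL), compound still present. Released CO2 was trapped on methylbenzylamine/methanol-soaked paper after acidifying with 6 M HCl. Acid-soluble products in the supernatant were also counted by scintillation. Values were normalised to protein (BCA) from parallel wells.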

[5] = system: ERRα target genes in HepG2-IR cells; assay: Expression of ERRα and target genes in HepG2-IR cells; type: cell-based
PPARγ = assay: Expression of other nuclear hormone receptors: PPARγ; type: cell-based; details: Figure S3
ERRα [6] = target: T3, ERRα (Homo sapiens, UniProt P11474); assay: AAB-Luc cells stably expressing ERRα luciferase reporter; type: cell-based
T3 sequence (P11474 1-423): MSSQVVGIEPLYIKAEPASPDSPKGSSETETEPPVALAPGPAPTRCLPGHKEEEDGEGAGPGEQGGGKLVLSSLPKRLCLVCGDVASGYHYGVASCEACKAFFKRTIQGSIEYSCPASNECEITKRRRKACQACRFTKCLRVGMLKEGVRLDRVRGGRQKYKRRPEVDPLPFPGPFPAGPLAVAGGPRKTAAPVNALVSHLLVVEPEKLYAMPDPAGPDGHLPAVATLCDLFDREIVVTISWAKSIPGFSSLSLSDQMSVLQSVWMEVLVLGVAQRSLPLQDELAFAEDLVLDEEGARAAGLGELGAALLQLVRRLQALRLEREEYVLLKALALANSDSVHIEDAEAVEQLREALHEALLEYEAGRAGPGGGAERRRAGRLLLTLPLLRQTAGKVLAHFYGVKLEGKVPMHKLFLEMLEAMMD
Outline: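 HEK293T cells were stably transduced at MOI 7 with a lentiviral AAB-GFP-Luc reporter. AAB is the ERRα response element, and the vector carries GFP and luciferase markers. The ERRα luciferase reporter read-out was multiplexed with a cell-viability assay. Test compounds were screened in three independent experiments.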

ERγ = assay: Expression of other nuclear hormone receptors: ERγ; type: cell-based; details: Figure S3
[7] = system: FFA-induced HepG2-IR cells; assay: Oil red O lipid accumulation, FFA-induced HepG2-IR cells; type: cell-based; details: palmitic acid (FFA) HepG2-IR, 10.0 μM, 48 h
Outline: as §2

[8] = system: ERRα-targeted genes MCAD, PDK4, ATP5β; assay: Quantitative real-time PCR of ERRα-targeted genes; type: cell-based
Outline: as §1

ERRα [9] = assay: Real-time PCR, transcriptional level of ERRα; type: cell-based; details: 5.0 μM, 24 h incubation
Outline: as §1

ERRα [10] = target: T3, ERRα; assay: Cellular thermal shift assay; type: cell-based; details: HepG2 cells, concentration as low as 1.0 μM
Outline: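 HepG2 cells grown to ~90% confluence were exposed to DMSO or test compound (1.0 or 5.0 μM in fresh medium) for 4 h at 37 °C, 5% CO2. Cells were harvested, washed, resuspended in PBS, split into seven aliquots and heated at 48–60 °C for 3 min. They were then held 10 min at room temperature and freeze-thawed thrice in liquid nitrogen. Lysates were spun 30 min at 4 °C and soluble ERRα was assessed by SDS-PAGE/western blot.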

Errα-LKO mice = Errα-LKO mice on HFD treated with compound; type: in vivo, mouse; details: 30 mg/kg body weight
Outline: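 Liver-specific Errα knockout mice came from crossing Errα-floxed with albumin-Cre mice. They were fed HFD for 8 weeks, then gavaged daily for 4 weeks with test compound (30 mg/kg) or PBS vehicle diluted in 0.5% CMC-Na. For IGTT, overnight-fasted mice received 1.0 g/kg glucose i.p. For ITT, 6 h-fasted mice received 0.5 U/kg human insulin i.p. Tail-vein glucose was read by glucometer. Liver glucose uptake was also measured; n = 5.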

[11] = Tissue distribution after oral administration; type: in vivo; details: male, SD, rat, 30 mg/kg
Outline: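 Male SD animals received a single oral gavage of test compound at 30 mg/kg in 0.5% CMC-Na. Blood and tissues were collected at 0.25, 0.5, 2 and 4 h, with 3 animals per time point. Heparinised blood was centrifuged and plasma stored at −80 °C. Plasma and tissue concentrations were measured by LC/MS and expressed as tissue-to-plasma ratios.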

HepG2-IR cells [12] = assay: Glucose uptake assay in HepG2-IR cells; type: cell-based
Outline: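 HepG2-IR cells were starved 2 h in serum-free medium, then washed in glucose-free KRPH buffer (HEPES, pH 7.4, 0.2% fatty-acid-free BSA). They were incubated 30 min in KRPH with 5.0 μM test compound, 5 mM D-glucose and 2-deoxy-D-[3H]glucose. After ice-cold PBS washes, cells were lysed in 0.5 M NaOH/0.1% SDS and neutralised with HCl. Uptake was read by liquid scintillation counting.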

[13] = male, Sprague-Dawley, rat, plasma, po, 10 mg/kg
[14] = 10 and 30 mg/kg/day oral, 4 weeks
[15] = abdominal adipose tissue/plasma

Expression of ERβ (ERβ): not obviously affected
Maximum plasma concentration ([2]; SD rat, PO 10 mg/kg): 2.0 ± 0.45 µM
F (oral bioavailability) ([2]; SD rat, PO 10 mg/kg vs IV 2 mg/kg, printed on the IV line of Table S1): 9.0%
Cmax [2, 13]: 531 ± 120 ng/mL
Tmax [2, 13]: 15 min
AUC(0-inf) ([2]; male, Sprague-Dawley, rat, plasma, po, 10 mg/kg, AUC(0-∞), SD rat, PO 10 mg/kg): 383 ± 110 ng·h/mL
Expression of ERα (ERα): not obviously affected
EC50 (ERRα-LBD): 0.086 µM
Expression of PPARγ (PPARγ): not obviously affected
EC50 (ERRα [6]): 2.7 µM
Expression of ERγ (ERγ): not obviously affected
Kp at 0.25 h [11, 15]: 7.4
Kp at 0.5 h [11, 15]: 30.1
Kp at 2 h [11, 15]: 22.8
Kp at 4 h [11, 15]: 235
Kp at 0.25 h ([11]; liver/plasma): 58.9
Kp at 0.5 h ([11]; liver/plasma): 39.8
Kp at 2 h ([11]; liver/plasma): 28.6
Kp at 4 h ([11]; liver/plasma): 47.4
SMILES: COc1ccc2c(=O)n(C)c(-c3ccccc3)nc2c1 [Compound 7, 7-methoxy-3-methyl-2-phenyl quinazolin-4(3H)-one]
Effect on transcriptional level of ERRβ (ERRβ): did not display an obvious effect
Lipid accumulation (oil red O) [1]: significantly alleviated lipid accumulation
Effect on transcriptional level of ERRγ (ERRγ): did not display an obvious effect
ERRα-driven luciferase activity (ERRα [3]): effectively improved the ERRα-driven luciferase activity
Body weight (HFD-induced obese mice; [14]): did not obviously affect body weight
Glucose tolerance (IGTT) (HFD-induced obese mice; [14]): improved glucose tolerance
Insulin resistance (ITT) (HFD-induced obese mice; [14]): improved glucose tolerance and insulin resistance
Fasting glucose levels (HFD-induced obese mice; 10 and 30 mg/kg/day oral, 4 weeks, vs vehicle): decreased fasting glucose levels
Plasma FFA (HFD-induced obese mice; HFD-elevated level): attenuated
Plasma TC (HFD-induced obese mice; HFD-elevated level): attenuated
Plasma TG (HFD-induced obese mice; HFD-elevated level): attenuated
Plasma insulin (HFD-induced obese mice; HFD-elevated level): attenuated
Transcription of Errα and target genes (Pdk4, Atp5β, Pgc1α) in mouse liver (HFD-induced obese mice; both 10 and 30 mg/kg): significantly elevated transcription
Expression of FFA oxidation genes Mcad and Cpt1a in liver (HFD-induced obese mice; compound-treated group): obviously enhanced
Food intake (HFD-induced obese mice; compound-treated vs PBS-fed mice): similar
Serum ALT level (HFD-induced obese mice; daily oral): dampened
Serum AST level (HFD-induced obese mice; daily oral): dampened
Hepatic steatosis (Oil red O and HE staining) (HFD-induced obese mice; daily oral, both 10 and 30 mg/kg): potently mitigated hepatic steatosis
CS activity (HFD-induced obese mice; liver): higher CS activity
Copy number of mitochondrial DNA (HFD-induced obese mice; liver): elevated
Fatty acid oxidation (HFD-induced obese mice; liver tissue): higher
Protein levels of AOX1, Cytochrome C, SDH, CPT1A (HFD-induced obese mice; liver, western blot): elevated
Oxygen consumption (HFD-induced obese mice; metabolic cage): elevated oxygen consumption
Protein levels of ERRα, PDK4, MCAD, ATP5β in liver (HFD-induced obese mice; western blot): significantly increased protein levels
Akt signaling pathways in the liver (p-Akt/total Akt) (HFD-induced obese mice; western blot of liver tissue): significantly sensitized Akt signaling pathways
Fatty acid oxidation (HepG2-IR cells [4]): significantly enhanced
Expression of ERRα target genes including Errα [5]: increased by the molecule in a dose-dependent manner
Lipid accumulation (oil red O) [7]: significantly alleviated lipid accumulation
mRNA levels of ERRα downstream genes (MCAD, PDK4, ATP5β) [8]: dose-dependently elevated mRNA levels
Elevation of transcriptional level of ERRα (ERRα [9]): approximately 2.5 fold
Thermal degradation of ERRα (ERRα [10]): obviously inhibited thermal degradation of ERRα
Effects on systemic and liver insulin resistance in Errα-LKO mice (Errα-LKO mice): almost completely abolished
Glucose uptake (HepG2-IR cells [12]): significantly enhanced

— PMC9302452 (ACS Bio & Med Chem Au, 2022)
